Test results from ChEMBL document CHEMBL4000173, “An evaluation of central penetration from a peripherally administered oxytocin receptor selective antagonist in nonhuman primates” (Bioorg Med Chem, 2017).

Key:
Rhesus monkey [1] = assay: In vivo antagonist activity at OXTR in rhesus monkey assessed as concentration in CSF required to displace endogenous oxytocin at 6.15, im; type: functional, Macaca mulatta
Summary of the method: (§1)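 Estimated OXTR-relevant CSF targets for male rhesus macaques. Values come from OT levels before and after aerosolized IN OT (24 IU) reported in earlier work. They assume a 10 ml total CSF volume and scale from the in vitro Ki, which was measured by displacing 2 nM [3H]OT.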

[2] = Cmax in rhesus monkey plasma at 6150 ug, im by LC-MS method; type: ADME, organism-based, Macaca mulatta; parameters: dose 6150 ug, route intramuscular
Summary of the method: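 Anesthetised male rhesus macaques (n=2; Telazol IM, propofol IV) received 6.15 mg in propylene glycol (6.15 mg/ml) injected into the inner thigh muscle. Plasma was spiked with internal standard and extracted by solid-liquid extraction with ethyl acetate, then redissolved in water/methanol/formic acid 70:30:0.1. It was quantified in duplicate by C18 LC-MS/MS against a rhesus-plasma calibration curve.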

[3] = Half life in rhesus monkey plasma at 202 to 7690 ug administered via intranasal nebulization for 8 mins by LC-MS method; type: ADME, cell-free, Macaca mulatta; details: inhaled or intranasal
Summary of the method: (§2)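 Four male rhesus macaques, 5 years old, 9–13 kg, under Telazol (4–5 mg/kg IM) then IV propofol. Dose in propylene glycol given by face mask from a pediatric nebulizer for 8 min. Lumbar CSF collected by passive drip at 60 and 120 min; blood-tinged CSF excluded. Plasma solid-phase extracted with ethyl acetate. LC-MS/MS in duplicate against an internal standard and a 0.8–10 pg/ml calibration curve. ke = (lnC1 − lnC2)/(t2 − t1), confirmed by semi-log regression; t1/2 = 0.693/ke.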

Rhesus monkey [4] = assay: Activity at OXTR in rhesus monkey assessed as concentration in CSF required to elicit behavioral effects at 6.15, im; type: functional, Macaca mulatta; summary of the method: as §1
[5] = Tmax in rhesus monkey plasma at 7690 ug administered via intranasal nebulization for 8 mins by LC-MS method; type: ADME, cell-free, Macaca mulatta; details: inhaled or intranasal; summary of the method: as §2
[6] = Tmax in rhesus monkey plasma at 202 ug administered via intranasal nebulization for 8 mins by LC-MS method; type: ADME, cell-free, Macaca mulatta; details: inhaled or intranasal; summary of the method: as §2
[7] = Cmax in rhesus monkey CSF at 1650 ug, im by LC-MS method; type: ADME, organism-based, Macaca mulatta, Cerebrospinal fluid; parameters: dose 1650 ug, route intramuscular
[8] = Tmax in rhesus monkey CSF at 202 ug administered via intranasal nebulization for 8 mins by LC-MS method; type: ADME, Macaca mulatta, Cerebrospinal fluid; details: inhaled or intranasal; summary of the method: as §2
[9] = Cmax in rhesus monkey plasma at 7690 ug administered via intranasal nebulization for 8 mins by LC-MS method; type: ADME, cell-free, Macaca mulatta; parameters: dose 7690 ug, route nasal; details: inhaled or intranasal
Summary of the method: (§3)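 Anesthetised male rhesus macaques (Telazol IM, propofol IV) inhaled drug in propylene glycol (low 120 μg/ml, high 6.15 mg/ml) by pediatric nebuliser and face mask for 8 min; dose was taken from nebuliser residue. Plasma (stored −80 C) was spiked with internal standard and extracted by solid-liquid extraction with ethyl acetate, then dried and redissolved in water/methanol/formic acid 70:30:0.1. It was measured in duplicate by C18 LC-MS/MS against a rhesus-plasma calibration. Recovery was about 86%.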

Rhesus monkey [10] = assay: In vivo antagonist activity at OXTR in rhesus monkey assessed as concentration in CSF required to displace endogenous oxytocin at 7.69 mg administered via intranasal nebulization for 8 mins; type: functional, Macaca mulatta; summary of the method: as §1
[11] = Elimination rate constant in rhesus monkey plasma at 202 to 7690 ug administered via intranasal nebulization for 8 mins by LC-MS method; type: ADME, cell-free, Macaca mulatta; details: inhaled or intranasal; summary of the method: as §2
[12] = Half life in rhesus monkey CSF at 7690 ug administered via intranasal nebulization for 8 mins by LC-MS method; type: ADME, Macaca mulatta, Cerebrospinal fluid; details: in vivo, inhaled_or_intranasal; summary of the method: as §2
[13] = Cmax in rhesus monkey CSF at 202 ug administered via intranasal nebulization for 8 mins by LC-MS method; type: ADME, Macaca mulatta, Cerebrospinal fluid; parameters: dose 202 ug, route nasal; details: inhaled or intranasal
Summary of the method: (§4)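 Four male rhesus macaques (5 yr, 9–13 kg) under IM Telazol, then IV propofol. Drug in propylene glycol (low 120 μg/ml, high 6.15 mg/ml) was aerosolised for 8 min by pediatric nebuliser through a face mask. Dose was taken from the nebuliser residue. Lumbar CSF was collected by passive drip at 60 and 120 min; blood-tinged samples were discarded. CSF was run unprocessed by LC-MS/MS in duplicate against an artificial-CSF calibration (0.8–10 pg/ml) with internal standard.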

[14] = Cmax in rhesus monkey plasma at 202 ug administered via intranasal nebulization for 8 mins by LC-MS method; type: ADME, cell-free, Macaca mulatta; parameters: dose 202 ug, route nasal; details: inhaled or intranasal; summary of the method: as §3
[15] = Tmax in rhesus monkey plasma at 6150 ug, im by LC-MS method; type: ADME, organism-based, Macaca mulatta
Summary of the method: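 Male rhesus macaques (5 yr, 9–13 kg), anaesthetised with Telazol IM then IV propofol drip, given 6.15 mg in propylene glycol (6.15 mg/ml) into inner thigh muscle (n=2). Plasma separated, stored −80 C, extracted by solid-liquid phase with ethyl acetate plus internal standard. LC-MS/MS (C18, water/methanol/formic acid) in duplicate against calibration curve in rhesus plasma; time of maximum plasma concentration taken.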

[16] = Cmax in rhesus monkey CSF at 7690 ug administered via intranasal nebulization for 8 mins by LC-MS method; type: ADME, Macaca mulatta, Cerebrospinal fluid; parameters: dose 7690 ug, route nasal; details: inhaled or intranasal; summary of the method: as §4
[17] = Elimination rate constant in rhesus monkey CSF at 7690 ug administered via intranasal nebulization for 8 mins by LC-MS method; type: ADME, Macaca mulatta, Cerebrospinal fluid; details: in vivo, inhaled_or_intranasal; summary of the method: as §2
[18] = Tmax in rhesus monkey CSF at 7690 ug administered via intranasal nebulization for 8 mins by LC-MS method; type: ADME, Macaca mulatta, Cerebrospinal fluid; details: inhaled or intranasal; summary of the method: as §2
Rhesus monkey [19] = assay: Activity at OXTR in rhesus monkey assessed as concentration in CSF required to elicit behavioral effects at 7.69 mg administered via intranasal nebulization for 8 mins; type: functional, Macaca mulatta; summary of the method: as §1
Oxytocin receptor = target: T1, Oxytocin receptor (Homo sapiens, UniProt P30559); assay: Displacement of [3H]Oxytocin from human OXTR expressed in CHO cell membranes after 90 mins by liquid scintillation counting method
T1 sequence (P30559 whole entry): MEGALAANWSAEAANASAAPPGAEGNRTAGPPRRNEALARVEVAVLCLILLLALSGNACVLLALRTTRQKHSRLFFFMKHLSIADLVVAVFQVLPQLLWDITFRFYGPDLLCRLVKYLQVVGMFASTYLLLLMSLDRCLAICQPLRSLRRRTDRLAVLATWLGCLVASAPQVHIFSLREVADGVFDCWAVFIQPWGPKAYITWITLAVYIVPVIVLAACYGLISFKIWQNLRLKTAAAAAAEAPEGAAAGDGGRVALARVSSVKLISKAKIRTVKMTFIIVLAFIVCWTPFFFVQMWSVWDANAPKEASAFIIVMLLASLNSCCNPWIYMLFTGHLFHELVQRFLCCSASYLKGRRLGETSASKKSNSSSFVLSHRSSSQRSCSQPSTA

[20] = Drug uptake in Sprague-Dawley rat skull at 340 to 390 uCi, im up to 120 mins by PET imaging method; type: ADME, organism-based; details: in vivo, 2 h
Summary of the method: (§5)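 Female Sprague-Dawley rats, 200–330 g, under 4–5% isoflurane in oxygen. [18F]tracer, 340–390 μCi in 100 μl, injected IM just above the knee of the hind leg. PET starting 15 min post injection, 2 h scan, with 7 min Co-57 transmission scan. Time-activity curves of mean nCi/cc, n=3.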

[21] = Drug uptake in Sprague-Dawley rat muscle at 340 to 390 uCi, im up to 120 mins by PET imaging method; type: ADME, organism-based, Muscle tissue; details: in vivo, 2 h; summary of the method: as §5
[22] = Drug uptake in Sprague-Dawley rat muscle at 126 to 295 uCi, iv administered as 30 mins bolus infusion after 15 to 90 mins by PET imaging method; type: ADME, organism-based, Muscle tissue; details: in vivo
Brain = assay: Drug uptake in Sprague-Dawley rat brain at 126 to 295 uCi, iv administered as 30 mins bolus infusion after 15 to 90 mins by PET imaging method; type: ADME, organism-based; details: in vivo
[23] = Drug uptake in Sprague-Dawley rat skull at 126 to 295 uCi, iv administered as 30 mins bolus infusion after 15 to 90 mins by PET imaging method; type: ADME, organism-based; details: in vivo

CS(=O)(=O)N1CCC(Oc2ccc(CC(=O)N3CCC(N4C(=O)CCc5ccccc54)CC3)c(OCCF)c2)CC1
Activity (Rhesus monkey [1]): 56 pM
Cmax [2]: 740 ng/mL
half-life [3]: 0.483 h
Activity (Rhesus monkey [4]): 24 pM
Tmax [5]: 0.25 h
Tmax [6]: 5 min
Cmax [7]: 0.478 ng/mL
Tmax [8]: 2 h
Cmax [9]: 156 ng/mL
Activity (Rhesus monkey [10]): 56 pM
k el at 8 min [11]: 0.0004 s⁻¹
t1/2 [12]: 1.6 h
Cmax [13]: 0.00736 ng/mL
Cmax [14]: 1.16 ng/mL
Tmax [15]: 1 h
Cmax [16]: 0.0972 ng/mL
Kel [17]: 0.007 min⁻¹
Tmax [18]: 1 h
Activity (Rhesus monkey [19]): 24 pM

Cc1ccccc1N1CCN(S(=O)(=O)CC23CCC(CC2NC(=O)C(N)CCS(C)(=O)=O)C3(C)C)CC1 (stereo not given)
Ki (Oxytocin receptor): 0.017 µM

CS(=O)(=O)N1CCC(Oc2ccc(CC(=O)N3CCC(N4C(=O)CCc5ccccc54)CC3)c(OCC[18F])c2)CC1
Drug uptake [20]: Active
Drug uptake [21]: Active
Drug uptake [22]: Active
Drug uptake (Brain): Active
Drug uptake [23]: Active
